Experimental data published in ChEMBL document CHEMBL1821616, “New insights into the structural requirements for pro-apoptotic agents based on 2,4-diaminoquinazoline, 2,4-diaminopyrido[2,3-d]pyrimidine and 2,4-diaminopyrimidine derivatives” (Eur J Med Chem, 2011).
Activity calls are given as the source filed them. No cut-off for these calls is given here.

Tests used:
HT-29 [1] = assay: Induction of apoptosis in human HT-29 cells assessed as DNA fragmentation after 48 hrs by ELISA relative to control; type: functional
In short: (§1)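 DNA fragmentation was measured with the Cell Death Detection ELISA Plus kit after treatment of cultured tumour cells. The signal is expressed relative to untreated control cultures, which are set to 1.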

MDA-MB-231 [2] = assay: Induction of apoptosis in human MDA-MB-231 cells assessed as DNA fragmentation after 24 hrs by ELISA relative to control; type: functional; in short: as §1
T-24 [3] = assay: Cytotoxicity against human T24 cells after 48 hrs by neutral red dye assay; type: functional, cell-based
HT-29 [4] = assay: Cytotoxicity against human HT-29 cells after 48 hrs by neutral red dye assay; type: functional, cell-based
MDA-MB-231 [5] = assay: Cytotoxicity against human MDA-MB-231 cells after 48 hrs by neutral red dye assay; type: functional, cell-based
T-24 [6] = assay: Cytotoxicity against human T24 cells after 72 hrs by neutral red dye assay; type: functional, cell-based; conditions: T-24, 72 h
In short: (§2)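 Human tumour cells were grown as monolayers with 10% FBS and penicillin/streptomycin at 37 °C in 5% CO2 (HT-29 and T-24 in McCoy's, MDA-MB-231 in Leibovitz). They were exposed to compound in DMSO (≤0.5% v/v final) at screening concentrations of 20 and 100 μM for 72 h and read by neutral red uptake. Survival is relative to cells given DMSO only, in triplicate.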

HT-29 [7] = assay: Cytotoxicity against human HT-29 cells after 72 hrs by neutral red dye assay; type: functional, cell-based; conditions: HT-29, 72 h; in short: as §2
MDA-MB-231 [8] = assay: Cytotoxicity against human MDA-MB-231 cells after 72 hrs by neutral red dye assay; type: functional, cell-based; conditions: MDA-MB-231, 72 h; in short: as §2
T-24 [9] = assay: Induction of apoptosis in human T24 cells assessed as DNA fragmentation after 48 hrs by ELISA relative to control; type: functional; in short: as §1
[10] = Cytotoxicity against human CRL8799 cells assessed as cell survival at 20 to 100 uM after 72 hrs by neutral red dye assay; type: cell-based; conditions: read-out: Survival
In short: (§3)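 The non-tumoral lines were grown with 10% FBS plus penicillin/streptomycin, as monolayers at 37 °C in 5% CO2: CRL-8799 in MEG medium and CRL-11233 in BEGM. Compounds in DMSO (≤0.5% v/v final) were applied for 72 h. Survival was read by neutral red uptake against 0.5% DMSO solvent-treated controls, as the mean of triplicates.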

[11] = Cytotoxicity against human CRL11233 cells assessed as cell survival at 20 to 100 uM after 72 hrs by neutral red dye assay; type: cell-based; conditions: read-out: Survival; in short: as §3
T-24 [12] = assay: Cytotoxicity against human T24 cells assessed as cell survival at 100 uM after 72 hrs by neutral red dye assay; type: functional; conditions: T-24, 72 h, read-out: Survival
In short: (§4)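 HT-29 and T-24 cells were grown in McCoy's medium and MDA-MB-231 in Leibovitz, each with 10% FBS plus penicillin/streptomycin, as monolayers at 37 °C in 5% CO2. Compounds in DMSO (≤0.5% v/v final) were applied for 72 h. Survival was read by neutral red uptake against 0.5% DMSO-treated cells, as the mean of triplicates.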

HT-29 [13] = assay: Cytotoxicity against human HT-29 cells assessed as cell survival at 100 uM after 72 hrs by neutral red dye assay; type: functional; conditions: HT-29, 72 h, read-out: Survival; in short: as §4
MDA-MB-231 [14] = assay: Cytotoxicity against human MDA-MB-231 cells assessed as cell survival at 100 uM after 72 hrs by neutral red dye assay; type: functional; conditions: MDA-MB-231, 72 h, read-out: Survival; in short: as §4
T-24 [15] = assay: Induction of apoptosis in human T24 cells assessed as DNA fragmentation after 48 hrs by ELISA relative to camptothecin; type: functional
HT-29 [16] = assay: Induction of apoptosis in human HT-29 cells assessed as DNA fragmentation after 48 hrs by ELISA relative to camptothecin; type: functional

SMILES: CC(C)Sc1nc(NCCCO)c2cccnc2n1
- Activity (HT-29 [1]): inactive
- Activity (MDA-MB-231 [2]): inactive
- IC50 (T-24 [3]): Not Active
- IC50 (HT-29 [4]): Not Active
- IC50 (MDA-MB-231 [5]): Not Active

SMILES: c1ccc(CNc2ccnc(NCc3ccccc3)n2)cc1
- IC50 (T-24 [6]): 6.1 µM
- IC50 (HT-29 [7]): 17.2 µM
- IC50 (MDA-MB-231 [8]): 1900 nM
- fold change (FC) (T-24 [9]): 6
- fold change (FC) (HT-29 [1]): 7.4
- Activity (MDA-MB-231 [2]): inactive
- viability at 72 h, up to 100 µM [10]: 22%
- viability at 72 h, up to 100 µM [11]: 0%
- viability at 100 µM (T-24 [12]): < 45%
- viability at 100 µM (HT-29 [13]): < 45%
- viability at 100 µM (MDA-MB-231 [14]): < 45%
- fold change (FC) (T-24 [15]): 2.3
- fold change (FC) (HT-29 [16]): 2.3

SMILES: CCSc1nc(NCCCCCO)c2cccnc2n1
- IC50 (T-24 [3]): Not Active
- IC50 (HT-29 [4]): Not Active
- IC50 (MDA-MB-231 [5]): Not Active

SMILES: CCCCCNc1nc(SCCCCC)nc2ncccc12
- Activity (HT-29 [1]): inactive
- IC50 (T-24 [3]): Not Active
- IC50 (HT-29 [4]): Not Active
- IC50 (MDA-MB-231 [5]): Not Active

SMILES: CCSc1nc(NCCCCO)c2cccnc2n1
- IC50 (T-24 [3]): Not Active
- IC50 (HT-29 [4]): Not Active
- IC50 (MDA-MB-231 [5]): Not Active

SMILES: CCSc1nc(NCCCO)c2cccnc2n1
- IC50 (T-24 [3]): Not Active
- IC50 (HT-29 [4]): Not Active
- IC50 (MDA-MB-231 [5]): Not Active

SMILES: c1ccc(CCNc2nc(NCCc3ccccn3)c3cccnc3n2)nc1
- IC50 (T-24 [3]): Not Active
- IC50 (HT-29 [4]): Not Active
- IC50 (MDA-MB-231 [5]): Not Active

SMILES: OCCCNc1nc(NCCCO)c2cccnc2n1
- IC50 (T-24 [3]): Not Active
- IC50 (HT-29 [4]): Not Active
- IC50 (MDA-MB-231 [5]): Not Active

SMILES: OCCCCNc1nc(NCCCCO)c2cccnc2n1
- IC50 (T-24 [3]): Not Active
- IC50 (HT-29 [4]): Not Active
- IC50 (MDA-MB-231 [5]): Not Active

SMILES: CCCCCSc1nc(NCCCC)c2cccnc2n1
- IC50 (T-24 [3]): Not Active
- IC50 (HT-29 [4]): Not Active
- IC50 (MDA-MB-231 [5]): Not Active

SMILES: c1ccc(CCCCNc2ccnc(NCCCCc3ccccc3)n2)cc1
- IC50 (T-24 [3]): Not Active
- IC50 (HT-29 [4]): Not Active
- IC50 (MDA-MB-231 [5]): Not Active
